Screens (PubChem)
Shown are actives, neighbours in structure and some others; about 1.9% of the full set was active somewhere.
GRK2 inh – inhibitors of human GRK2 displacing RNA aptamer; inhibition of aptamer binding, % at 10 µM; bead flow cytometry, FAM-aptamer displacement from GRK2; actives 0.59% (n = 330,000); P25098; AID 488847;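 active means inhibition of aptamer binding above 40%, roughly 3 SD of noise, on plates passing a quality check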;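 further: median bead fluorescence of bound FAM aptamer so fluorescent compounds give negative values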
Target sequence (P25098 whole entry, looked up): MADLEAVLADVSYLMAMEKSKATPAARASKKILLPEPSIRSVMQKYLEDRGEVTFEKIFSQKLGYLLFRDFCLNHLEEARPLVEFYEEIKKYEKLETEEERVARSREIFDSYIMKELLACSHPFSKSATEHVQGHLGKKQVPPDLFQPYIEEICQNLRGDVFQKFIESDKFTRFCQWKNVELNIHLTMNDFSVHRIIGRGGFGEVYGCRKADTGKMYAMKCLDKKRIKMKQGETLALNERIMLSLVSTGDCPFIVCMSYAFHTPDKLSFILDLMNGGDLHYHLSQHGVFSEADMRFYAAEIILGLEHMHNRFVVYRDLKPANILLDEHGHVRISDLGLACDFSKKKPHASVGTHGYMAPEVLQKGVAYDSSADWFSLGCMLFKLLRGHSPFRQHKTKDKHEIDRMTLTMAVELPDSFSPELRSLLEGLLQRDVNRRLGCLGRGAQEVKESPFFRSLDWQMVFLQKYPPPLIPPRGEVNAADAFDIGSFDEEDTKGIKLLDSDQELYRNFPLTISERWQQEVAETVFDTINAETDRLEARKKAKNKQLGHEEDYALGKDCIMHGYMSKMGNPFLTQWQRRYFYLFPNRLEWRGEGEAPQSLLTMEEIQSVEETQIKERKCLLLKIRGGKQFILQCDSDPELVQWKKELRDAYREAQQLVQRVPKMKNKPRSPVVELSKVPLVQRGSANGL
Rin1-Abl PPI inh – inhibitors of human Rin1-Abl protein interaction. P00519+Q13671. inhibition, % at 7.35 µM. actives 0.4% (n = 360,000). TR-FRET Rin1/Abl binding, biochemical. AID 588664; in the data active means inhibition above about 5%, passing the limit was not always enough
SR-BI DiI inh – blocks mouse SR-BI lipid uptake from DiI-HDL | inhibition, % at 12.5 µM | AID 488896 | Q61009 | actives 0.96% (n = 320,000) | ldlA[mSR-BI] CHO cells, DiI-HDL uptake fluorescence, 3 h;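 active means mean replicate inhibition of at least 70% and a set share of replicates each scoring 70 or more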;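 further: 0% = median of neutral control wells and 100% = median of positive control wells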
SR-BI DiI-HDL act – enhances SR-BI lipid uptake from DiI-HDL. CHO ldlA[mSR-BI] cells, DiI-HDL uptake fluorescence, 3 h; 100 = double the neutral-control signal. activation, % at 12.5 µM. actives 0.096% (n = 320,000);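 active means mean replicate activation of at least 60% and every replicate at or above 60%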;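 further: 0% = median plate neutral-control signal and 100% = twice that signal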
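Material – SR-BI-overexpressing, LDLR-lacking CHO cells · Medium – BSA-supplemented, HEPES-buffered Ham's F12, pH 7.4 · Doses – single concentration · Times – compound with DiI-HDL co-incubation, 3 h at 37 °C · Measured by – bottom-read fluorescence, 550/595 nm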
An asterisk follows results filed as active.

COc1cc(-c2nc(-c3cccc(C)c3)no2)cc(OC)c1OC was read as GRK2 inh 0, Rin1-Abl PPI inh 4, SR-BI DiI inh 84* and SR-BI DiI-HDL act -84.
Screening N#Cc1cc2c(nc1SCC(=O)Nc1sc3c(c1C#N)CCC3)CCCC2 returned GRK2 inh 0, Rin1-Abl PPI inh -2, SR-BI DiI inh 58 and SR-BI DiI-HDL act -58.
O=C(N/N=C1\CCCc2ccccc21)c1ccccc1Cl was read as GRK2 inh 8, Rin1-Abl PPI inh 2, SR-BI DiI inh 16 and SR-BI DiI-HDL act -16.
`C=CCn1c2ccccc2c(=O)c2cc(C#Cc3cc(OC)cc(OC)c3)ccc21` gave GRK2 inh 1, Rin1-Abl PPI inh 0, SR-BI DiI inh 87* and SR-BI DiI-HDL act -87.
`CC(C)CN(C(=O)COC(=O)CCSc1ccc(Cl)cc1)c1c(N)n(Cc2ccccc2)c(=O)[nH]c1=O` gave Rin1-Abl PPI inh 0.
`O=C(N/N=C/c1cc([N+](=O)[O-])ccc1O)c1ccc2c(c1)OCCO2` gave GRK2 inh 0, Rin1-Abl PPI inh -1, SR-BI DiI inh 131* and SR-BI DiI-HDL act -131.
`O=C(CCS(=O)(=O)c1ccccc1)Nc1ccccc1-c1nc2ccccc2s1` gave GRK2 inh 0, Rin1-Abl PPI inh 3, SR-BI DiI inh 72* and SR-BI DiI-HDL act -72.
Screening CC(=O)Nc1ccc(NC(=O)c2cc(C3CC3)nc3c2cnn3C(C)C)cc1 returned Rin1-Abl PPI inh 4, SR-BI DiI inh inconclusive and SR-BI DiI-HDL act -75.
`COc1cc(/C=N/n2c(C)nc3ccccc3c2=O)ccc1O` gave GRK2 inh 0, Rin1-Abl PPI inh 2, SR-BI DiI inh inactive and SR-BI DiI-HDL act 507*.
`O=S1(=O)C[C@H](N2CCN(CCO)CC2)[C@@H](COCc2ccccc2)N1` gave Rin1-Abl PPI inh -2.
For CC[C@]12c3[nH]c4cc(CCC(=O)N(C)C)ccc4c3CCN1C(=O)[C@@H](CC(=O)NCCc1ccccn1)C[C@@H]2C(=O)N1CCN(C(=O)C2CC2)CC1 the results were GRK2 inh 0, Rin1-Abl PPI inh 3, SR-BI DiI inh -3 and SR-BI DiI-HDL act 3.
COc1ccccc1OCC(=O)Nc1ccc(NC(=O)COc2ccccc2OC)cc1 was read as GRK2 inh 1, Rin1-Abl PPI inh -4, SR-BI DiI inh 92* and SR-BI DiI-HDL act -92.
`O=C(Nc1ccc(-c2ccccc2)cc1)c1ccc2c(c1)S(=O)(=O)c1ccccc1C2=O` gave GRK2 inh 0, Rin1-Abl PPI inh 5, SR-BI DiI inh 84* and SR-BI DiI-HDL act -84.
Screening COc1ccc(/C=N/Nc2ccc([N+](=O)[O-])cc2)cc1Cn1cc([N+](=O)[O-])cn1 returned GRK2 inh 4, Rin1-Abl PPI inh -2, SR-BI DiI inh 95* and SR-BI DiI-HDL act -95.
For CC(=O)c1cc2c(cc1NC(=O)C1CC=CCC1C(=O)O)OCO2 (centres undefined) the results were GRK2 inh 4, Rin1-Abl PPI inh 1, SR-BI DiI inh -9 and SR-BI DiI-HDL act 9.
`O=C(Nc1cccc(-c2csc(Nc3ccc(Cl)cc3)n2)c1)c1cc([N+](=O)[O-])cc(C(F)(F)F)c1` gave GRK2 inh 4, Rin1-Abl PPI inh 1, SR-BI DiI inh 127* and SR-BI DiI-HDL act -127.
CC(=NNC(=O)c1ccncc1)c1ccccc1O was read as Rin1-Abl PPI inh 1, SR-BI DiI inh 55 and SR-BI DiI-HDL act -55.
Nc1ncccc1OCc1ccc(Cl)c(Cl)c1 was read as GRK2 inh 0, Rin1-Abl PPI inh 0, SR-BI DiI inh -8 and SR-BI DiI-HDL act 8.
O=C(Nc1ccccc1Cl)c1cc(C2CCCN(S(=O)(=O)c3cccs3)C2)on1 (centres undefined) was read as Rin1-Abl PPI inh 3.
`COc1ccc(Cc2nnc(Cl)c3ccccc23)cc1OC` gave GRK2 inh 4 and Rin1-Abl PPI inh 0.
For Cc1ccc(CSc2nnc(SCC(=O)N/N=C/C=C/c3ccco3)s2)cc1 the results were GRK2 inh 83*, Rin1-Abl PPI inh 1, SR-BI DiI inh -6 and SR-BI DiI-HDL act 6.
`CCn1c(=O)c2cc(C(=O)NCCN3CCOCC3)sc2c2ccccc21` gave GRK2 inh 0, Rin1-Abl PPI inh -6, SR-BI DiI inh 88* and SR-BI DiI-HDL act -88.
For Cc1cccc(C(=O)NN/C=C/C(=O)c2ccccc2)c1 the results were GRK2 inh 0, Rin1-Abl PPI inh 0, SR-BI DiI inh 89* and SR-BI DiI-HDL act -89.
For CN(C)c1ccc(-c2ccnc3c2CC(C)(C(=O)NCC2CC2)O3)cc1 (centres undefined) the results were Rin1-Abl PPI inh 2.
Screening O=C1NC(=S)S/C1=C\c1ccc(SCc2ccco2)o1 returned GRK2 inh 0, Rin1-Abl PPI inh 12*, SR-BI DiI inh -14 and SR-BI DiI-HDL act 14.
For O=c1cc(CN(Cc2ccccc2)Cc2ccccc2)c2ccccc2o1 the results were Rin1-Abl PPI inh 1.
For CCOC(=O)C1=C(COC(=O)/C=C/c2ccc(Cl)cc2)NC(=O)NC1C (centres undefined) the results were GRK2 inh 0, Rin1-Abl PPI inh -3, SR-BI DiI inh 0 and SR-BI DiI-HDL act 0.
Screening COc1cccc(C(C)(O)c2nc(-c3cccc(C#N)c3)cs2)c1 (centres undefined) returned Rin1-Abl PPI inh 1.
CCN1C(=O)/C(=C2/C(=O)N3c4c(cc(OC(C)=O)cc42)C(C)=CC3(C)C)SC1=S was read as GRK2 inh 4, Rin1-Abl PPI inh -1, SR-BI DiI inh 86* and SR-BI DiI-HDL act -86.
`C[C@@]12C(=O)N(c3ccc(Br)cc3)C(=O)N1[C@@H]1c3ccccc3OC[C@@H]1[C@H]2c1ccccc1` gave GRK2 inh 4, Rin1-Abl PPI inh 3, SR-BI DiI inh 18 and SR-BI DiI-HDL act -18.
For CC(=O)c1ccc(-c2ccc(C(=O)Nc3nc(-c4ccccn4)cs3)o2)cc1 the results were GRK2 inh 1, Rin1-Abl PPI inh -1, SR-BI DiI inh 81* and SR-BI DiI-HDL act -81.
Screening O=C(N/N=C/c1cc(O)ccc1Br)c1cccnc1 returned GRK2 inh 2, Rin1-Abl PPI inh 0, SR-BI DiI inh 77* and SR-BI DiI-HDL act -77.
`O=C(Nc1cccc([N+](=O)[O-])c1)NN1CCCCCC1` gave Rin1-Abl PPI inh 2, SR-BI DiI inh 43 and SR-BI DiI-HDL act -43.
`CCOC(=O)C1=C(O)/C(=C/c2cc(OC)c(O)c(OC)c2)SC1=Nc1ccc(OC)cc1` gave Rin1-Abl PPI inh -1, SR-BI DiI inh 86* and SR-BI DiI-HDL act -86.
`O=C1Nc2ccc(Br)cc2C12NNc1ccccc1O2` (centres undefined) gave GRK2 inh 5, Rin1-Abl PPI inh 3, SR-BI DiI inh 90* and SR-BI DiI-HDL act -90.
`O=NN(Cc1cccnc1)C(=O)NC1CCCCC1` gave Rin1-Abl PPI inh 0.
